Measured values reported in ChEMBL document CHEMBL2169786, “5-Arylidenethioxothiazolidinones as inhibitors of tyrosyl-DNA phosphodiesterase I” (J Med Chem, 2012).
Active and inactive are the calls of the source. The calls are words filed in the database; no cut-off is given here.

Legend:
[1] = molecular target: T1, Tyrosyl-DNA phosphodiesterase 1 (Homo sapiens, UniProt Q9NUW8); assay: Inhibition of human recombinant Tdp1 assessed as conversion of 14-mer 5'-32P-labeled 3'-phosphotyrosyl DNA substrate N14Y to 14-mer 5'-32P-labeled 3'-phosphate DNA product N14P after 15 mins by PAGE analysis
T1 sequence (Q9NUW8 whole entry): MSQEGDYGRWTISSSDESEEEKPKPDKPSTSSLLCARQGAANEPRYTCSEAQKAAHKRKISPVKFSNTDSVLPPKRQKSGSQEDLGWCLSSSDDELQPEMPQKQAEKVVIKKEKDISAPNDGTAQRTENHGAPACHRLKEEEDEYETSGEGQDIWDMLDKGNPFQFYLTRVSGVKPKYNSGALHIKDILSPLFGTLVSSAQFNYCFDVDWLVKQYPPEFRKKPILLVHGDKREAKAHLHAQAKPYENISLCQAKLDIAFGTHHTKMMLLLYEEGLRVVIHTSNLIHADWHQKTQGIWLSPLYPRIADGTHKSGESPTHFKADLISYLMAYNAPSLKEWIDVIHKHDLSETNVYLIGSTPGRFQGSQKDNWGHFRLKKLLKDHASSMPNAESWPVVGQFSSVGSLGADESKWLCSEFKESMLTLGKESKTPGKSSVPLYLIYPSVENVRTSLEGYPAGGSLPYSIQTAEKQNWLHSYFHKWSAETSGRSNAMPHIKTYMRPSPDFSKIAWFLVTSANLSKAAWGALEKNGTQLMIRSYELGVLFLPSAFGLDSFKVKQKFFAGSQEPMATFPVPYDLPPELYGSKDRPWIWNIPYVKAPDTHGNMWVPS

[2] = molecular target: T1, Tyrosyl-DNA phosphodiesterase 1; assay: Inhibition of human recombinant Tdp1 expressed in Tdp1 knockout chicken DT40 cells using 5'-32P-labeled 5'-GATCTAAAAGACTT-pY-3' as substrate after 15 mins by PAGE analysis
[3] = molecular target: T2, Tyrosyl-DNA phosphodiesterase 2 (Homo sapiens, UniProt O95551); assay: Inhibition of recombinant Tdp2
T2 sequence (O95551 whole entry): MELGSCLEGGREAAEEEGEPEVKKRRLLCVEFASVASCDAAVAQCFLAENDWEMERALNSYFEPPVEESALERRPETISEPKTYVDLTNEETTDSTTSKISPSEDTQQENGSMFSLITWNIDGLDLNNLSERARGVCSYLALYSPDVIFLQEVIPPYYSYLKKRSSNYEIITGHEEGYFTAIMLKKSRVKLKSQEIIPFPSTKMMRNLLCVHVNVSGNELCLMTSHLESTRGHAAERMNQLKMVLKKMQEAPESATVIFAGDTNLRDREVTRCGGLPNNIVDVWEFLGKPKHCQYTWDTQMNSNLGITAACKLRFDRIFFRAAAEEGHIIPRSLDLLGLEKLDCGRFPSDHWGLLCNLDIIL

[4] = molecular target: T1, Tyrosyl-DNA phosphodiesterase 1; assay: Binding affinity to human recombinant Tdp1 in amine coupled to CM5 sensor chip by surface plasmon resonance analysis
Summary of the method: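 SPR: Tdp1 amine-coupled to CM5 chip (~6000 RU), active site protected during coupling by prebinding 2 μM 3′-phosphate 14-mer oligo to 1 μM Tdp1 in 10 mM sodium acetate pH 4.5, 20 min. Compound series 0.39–50 μM in Tris/KCl/EDTA/DTT/BSA running buffer with 5% DMSO, pH 7.5, injected at 30 μL/min, 25 °C. Buffer-cycle referencing; DMSO calibration.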

[5] = molecular target: T1, Tyrosyl-DNA phosphodiesterase 1; assay: Inhibition of human recombinant Tdp1 assessed as conversion of 14-mer 5'-32P-labeled 3'-phosphotyrosyl DNA substrate N14Y to 14-mer 5'-32P-labeled 3'-phosphate DNA product N14P after 15 mins by PAGE analysis in presence of bovine serum albumin
[6] = molecular target: T1, Tyrosyl-DNA phosphodiesterase 1; assay: Ratio of IC50 for human recombinant Tdp1 in presence of bovine serum albumin to IC50 for human recombinant Tdp1 in absence of bovine serum albumin
[7] = tested on: N14Y tyrosyl-oligonucleotide (DNA, no organism); assay: Binding affinity to biotin- GATCTAAAAGACTT-Tyr immobilized CM5 sensor chip by surface plasmon resonance analysis
Homo sapiens = organism: Homo sapiens; assay: Selectivity ratio of IC50 for recombinant Tdp2 to IC50 for human recombinant Tdp1

Row | Structure (SMILES) | IC50 [1] [µM] | further results
1 | O=C1NC(=S)/C(=C/c2cc(O)ccc2O)S1 | 7.1 | IC50 [2]: 76 µM
2 | O=C1NC(=S)/C(=C/c2ccc(O)c(O)c2O)S1 | 0.87 | IC50 [3]: 17 µM; Activity [4]: Dose-dependent effect; IC50 [2]: 35 µM; IC50 [5]: 2.8 µM; Ratio IC50 [6]: 3; Activity [7]: inactive; Ratio IC50 (Homo sapiens): 20
3 | O=C1/C(=C/c2ccc(O)c(O)c2)NC(=S)N1c1ccccc1 | 74 | 
4 | O=C1NC(=O)/C(=C/c2ccc3[nH]ccc3c2)S1 | > 111 | 
5 | N#C/C(=C\c1ccc(O)c(O)c1)C(=O)O | > 333 | 
6 | O=C1NC(=O)/C(=C/c2ccc(C(=O)O)cc2)S1 | > 111 | 
7 | N#C/C(=C\c1ccc(O)c(O)c1)C(=O)NCc1ccccc1 | > 333 | 
8 | CCOP(=O)(OCC)c1ccc(/C=C2\SC(=O)NC2=S)cc1 | 29 | 
9 | Cn1cc(/C=C2\SC(=O)NC2=S)c2ccccc21 | 40 | 
10 | O=C1NC(=S)/C(=C/c2ccccc2-c2nnn[nH]2)S1 | 111 | 
11 | O=C1NC(=S)/C(=C/c2ccccc2S(=O)(=O)O)S1 | 20 | 
12 | O=C1/C(=C/c2ccc(F)cc2)NC(=S)N1c1ccccc1 | > 333 | 
13 | CC(=O)Nc1ccc(/C=C(\C#N)C(N)=S)cc1 | > 333 | 
14 | N#C/C(=C\c1ccc(O)c(O)c1)C(N)=O | > 333 | 
15 | O=C(O)c1ccc(/C=C2\NC(=S)N(c3ccccc3)C2=O)cc1 | > 333 | 
16 | O=C1NC(=S)N(Cc2ccccc2)/C1=C\c1ccc(O)c(O)c1 | 13 | 

Row | Structure (SMILES) | IC50 [1] [µM] | further results
17 | N#C/C(=C\c1ccc(Br)cc1)C(N)=S | > 333 | 
18 | O=C1NC(=S)/C(=C/c2ccc(-c3nnn[nH]3)cc2)S1 | 32 | 
19 | N#C/C(=C\c1ccc(F)cc1)C(N)=S | > 333 | 
20 | O=C1NC(=O)/C(=C/c2ccc(F)cc2)S1 | > 333 | 
21 | N#C/C(=C\c1ccc2[nH]ccc2c1)C(N)=S | > 333 | 
22 | O=C1NC(=S)/C(=C/c2csc3ccccc23)S1 | 34 | 
23 | O=C1NC(=S)/C(=C/c2ccc(O)cc2O)S1 | 4.1 | IC50 [2]: 76 µM
24 | N#C/C(=C\c1ccc(C(=O)O)cc1)C(N)=S | 12 | 
25 | N#C/C(=C\c1ccc([N+](=O)[O-])cc1)C(N)=S | > 333 | 
26 | O=C1NC(=S)/C(=C/c2ccc(-c3ccccc3)s2)S1 | 46 | 
27 | COc1cc(/C=C2\SC(=O)NC2=S)cc(OC)c1O | 48 | 
28 | N#C/C(=C\c1ccc(O)c(O)c1)C(=S)NCc1ccccc1 | 18 | 
29 | N#C/C(=C\c1ccc2ccccc2c1)C(N)=S | > 333 | 
30 | N#CC(C#N)=Cc1cc(O)c(O)c(O)c1 [TYRPHOSTIN 25] | > 333 | 
31 | O=C1NC(=S)N(Cc2ccccc2)/C1=C\c1ccc(C(=O)O)cc1 | > 333 | 

More lines, main results first:

Row | IC50 [1] [µM] | Structure (SMILES) | further results
32 | 39 | O=C1NC(=S)/C(=C/c2ccc(O)cc2)S1 | 
33 | 7.8 | O=C1NC(=S)/C(=C/c2ccc(C(=O)O)cc2)S1 [listing 1 of 2 here] | IC50 [2]: 6.9 µM
34 | 75 | O=C1NC(=S)/C(=C/c2ccncc2)S1 | 
35 | 2.6 | O=C1NC(=S)/C(=C/c2ccc(O)c(O)c2)S1 | IC50 [2]: 41 µM
36 | 28 | N#Cc1ccc(/C=C2\SC(=O)NC2=S)cc1 | 
37 | 5.8 | O=C1NC(=S)/C(=C/c2cccc(O)c2O)S1 | IC50 [2]: 220 µM
38 | 19 | O=C1NC(=S)/C(=C/c2ccc([N+](=O)[O-])cc2)S1 | 
39 | 11 | COc1cc(/C=C2\SC(=O)NC2=S)ccc1O | 
40 | 12 | O=C1NC(=S)/C(=C/c2ccc3[nH]ccc3c2)S1 | 
41 | 27 | O=C1NC(=S)/C(=C/c2ccc(F)cc2)S1 | 
42 | 51 | COC(=O)c1cccc(/C=C2\SC(=O)NC2=S)c1 | 
43 | 16 | O=C1NC(=S)/C(=C/c2ccc(C(=O)O)cc2)S1 [listing 2 of 2 here] | IC50 [2]: 11 µM
44 | 26 | O=C1NC(=S)/C(=C/c2cccc(O)c2)S1 | 
45 | 15 | O=C1NC(=S)/C(=C/c2ccccc2C(=O)O)S1 [listing 1 of 2 here] | IC50 [2]: 138 µM
46 | 30 | O=C1NC(=S)/C(=C/c2ccc(Br)cc2)S1 | 
47 | 15 | O=C1NC(=S)/C(=C/c2cccc(C(=O)O)c2)S1 | 
48 | 6.7 | COC(=O)c1ccc(/C=C2\SC(=O)NC2=S)cc1 | IC50 [2]: 38 µM
49 | 34 | O=C1NC(=S)/C(=C/c2ccccc2O)S1 | 
50 | 2.2 | O=C1NC(=S)/C(=C/c2ccc(P(=O)(O)O)cc2)S1 | IC50 [2]: 69 µM
51 | 44 | O=C1NC(=S)/C(=C/c2cccnc2)S1 | 
52 | 8.5 | O=C1NC(=S)/C(=C/c2ccccc2C(=O)O)S1 [listing 2 of 2 here] | IC50 [2]: 280 µM
